Measurements from paper PMC9884082 (Journal of Medicinal Chemistry, 2023).
Where “and” joins values, the source holds several entries; their conditions need not be identical. Equal values may be shown once. Entries after “also recorded” stand apart in the source; their conditions may differ.

Tests used:
[1] = system: colon cancer cell line HT-29 spheroids; experiment: Spheroid inhibition assay; assay type: cell-based, human
Procedure, shortened: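 HT-29 cells (≤6 passages) were seeded at 100–300 cells/well in low-adhesion plates. Medium was stem cell medium: DMEM:F12 with B27, 20 ng/mL EGF and 10 ng/mL FGF. After brief incubation, vehicle or test compound was added. After 3–7 days, spheroids of 50–150 μm were counted by phase-contrast microscopy as percent of vehicle. IC50 came from normalized sigmoidal regression; ≥3 replicates.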

HT-29 monolayer culture = experiment: Cell proliferation; assay type: cell-based, human; settings: MTT, 60-72 h
Procedure, shortened: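 HT-29 cells kept as monolayers in DMEM:F-12 with 10% FBS and 1% penicillin/streptomycin, passaged before 70% confluence. About 2.5 × 10³ cells/well were incubated overnight (37 °C, 5% CO₂), then exposed to test compound for 60–72 h. MTT (5 mg/mL stock in PBS) was added for 2–3 h and crystals dissolved in DMSO. A590 was read and growth expressed as percent of vehicle; ≥3 replicates.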

[2] = system: pooled normal human plasma; experiment: Human plasma clotting time; assay type: biochemical; settings: ∼34 to ∼68 s
Procedure, shortened: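 APTT was run in a fibrometer by one-stage recalcification. Test compound was mixed with citrated pooled normal human plasma and prewarmed APTT reagent (ellagic acid). After 4 min at 37 °C, clotting was started with prewarmed 25 mM CaCl₂ and time to clot recorded. A quadratic trend line fitted to the data gave the concentration doubling clotting time.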

[3] = Mouse tail bleeding study; assay type: in vivo, wild-type ICR mice; settings: IV; NSGMs 1–100 mg/kg, enoxaparin 224 μg/kg
[4] = system: CD133+/CXCR4+ (Dual Hi) HT-29 xenografts; experiment: Dual Hi HT-29 xenograft after FUOX enrichment, oral G2C or IP G2.2; assay type: in vivo, NCr nude mice; settings: for tumor growth compared to vehicle: experiment 2, G2.2 100 mg/kg IP 3 times/week, G2C 100 mg/kg PO 5 times/week, 3 weeks
Procedure, shortened: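 1 × 10⁵ CD133⁺/CXCR4⁺ HT-29 cells were injected subcutaneously into NCr nude mice. Palpable tumors received 50 mg/kg 5-FU plus 5 mg/kg oxaliplatin IP weekly for 3 weeks. Mice were randomized to vehicle or test compound 100 mg/kg PO 5 times/week for 3 weeks, or, in a second experiment, parent 100 mg/kg IP 3 times/week. Xenograft single cells were assessed for 1–3° spheroids. CD133/CXCR4/LGR5 cells were quantified by flow cytometry (30 min staining, 4 °C).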

colon xenografts = settings: cited from earlier work
HT-29 xenografts = experiment: HT-29 xenograft after FUOX enrichment, IP G2C, FUOX or G2C+FUOX; assay type: in vivo, NCr nude mice
Procedure, shortened: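 1 × 10⁶ unsorted HT-29 cells were injected subcutaneously into NCr nude mice. Palpable tumors received 25 mg/kg 5-fluorouracil plus 2 mg/kg oxaliplatin IP weekly for 3 weeks. Mice were randomized to vehicle, test compound 50 mg/kg IP three times/week (8 doses), continued 5-FU/oxaliplatin, or both. Tumor volume was followed to sacrifice (n = 2/group) and compared with vehicle.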

[5] = system: intestinal crypt-derived organoids; experiment: Ex vivo intestinal crypt-derived organoids from treated mice; assay type: in vivo
[6] = HT-29 spheroids, relative to G2.2

O=c1c(OS(=O)(=O)[O-])c(-c2ccc(OS(=O)(=O)[O-])cc2OS(=O)(=O)[O-])oc2cc(OS(=O)(=O)[O-])cc(OCC3CCC(COc4cc(OS(=O)(=O)[O-])cc5oc(-c6ccc(OS(=O)(=O)[O-])cc6OS(=O)(=O)[O-])c(OS(=O)(=O)[O-])c(=O)c45)CC3)c12.[Na+].[Na+].[Na+].[Na+].[Na+].[Na+].[Na+].[Na+] (stereo not drawn) [MMD1, Sodium 4-(5-((4-(((2-(2,4-Bis(sulfonatooxy)phenyl)-4-oxo-3,7-bis(sulfonatooxy)-4H-chromen-5-yl)oxy)methyl)cyclohexyl)methoxy)-4-oxo-3,7-bis(sulfonatooxy)-4H-chromen-2-yl)-1,3-phenylene Bis(sulfate)]
fold better than G2.2 (spheroid potency, IC50 gain) [1, 6]: 1.7 fold | cytotoxicity under monolayer conditions (HT-29 monolayer culture): did not display significant cytotoxicity

enoxaparin [reference compound]
concentration required for 2-fold increase in APTT [2]: 3 µM | blood loss, tail bleeding [3]: significantly higher blood loss

O=c1cc(-c2ccc(OS(=O)(=O)[O-])cc2)oc2cc(OS(=O)(=O)[O-])cc(OCC3CCC(COc4cc(OS(=O)(=O)[O-])cc5oc(-c6ccc(OS(=O)(=O)[O-])cc6)cc(=O)c45)CC3)c12.[Na+].[Na+].[Na+].[Na+] (stereo not drawn) [MAD1, Sodium 4-Oxo-5-((4-(((4-oxo-7-(sulfonatooxy)-2-(4-(sulfonatooxy)phenyl)-4H-chromen-5-yl)oxy)methyl)cyclohexyl)methoxy)-2-(4-(sulfonatooxy)phenyl)-4H-chromen-7-yl Sulfate]
fold weaker than G2.2 (spheroid potency) [1, 6]: about 1.6 fold | fold lower potency than MQD1 ([1]; eight (MQD1) to four (MAD1) sulfate groups): 11.4 fold | cytotoxicity under monolayer conditions (HT-29 monolayer culture): did not display significant cytotoxicity

O=c1c(OS(=O)(=O)[O-])c(-c2ccc(OS(=O)(=O)[O-])c(OS(=O)(=O)[O-])c2)oc2cc(OS(=O)(=O)[O-])cc(OCCCOc3cc(OS(=O)(=O)[O-])cc4oc(-c5ccc(OS(=O)(=O)[O-])c(OS(=O)(=O)[O-])c5)c(OS(=O)(=O)[O-])c(=O)c34)c12.[Na+].[Na+].[Na+].[Na+].[Na+].[Na+].[Na+].[Na+] [G2.2, Sodium 4-(5-(3-((2-(3,4-Bis(sulfonatooxy)phenyl)-4-oxo-3,7-bis(sulfonatooxy)-4H-chromen-5-yl)oxy)propoxy)-4-oxo-3,7-bis(sulfonatooxy)-4H-chromen-2-yl)-1,2-phenylene Bis(sulfate)]
concentration required for 2-fold increase in APTT [2]: 900 µM | tumor growth compared to vehicle [4]: seemed to reduce tumor growth | expression of BMI-1 (CSC self-renewal marker) (colon xenografts): significant reduction in the expression of BMI-1 | expression of colon CSC markers (colon xenografts): inhibited the expression of CD133^+, CXCR4^+, DCAMLK1, and/or LGR5 markers | growth of colon xenografts and toxicity (colon xenografts; parenterally administered): inhibits the growth of colon xenografts without any toxicity to vital organs or bleeding consequences

CC(C)CCC[C@@H](C)[C@H]1CC[C@H]2[C@@H]3CC=C4C[C@@H](OCCOc5cc(-c6oc7cc(OS(=O)(=O)[O-])cc(OCCCOc8cc(OS(=O)(=O)[O-])cc9oc(-c%10ccc(OS(=O)(=O)[O-])c(OS(=O)(=O)[O-])c%10)c(OS(=O)(=O)[O-])c(=O)c89)c7c(=O)c6OS(=O)(=O)[O-])ccc5OS(=O)(=O)[O-])CC[C@]4(C)[C@H]3CC[C@]12C.[Na+].[Na+].[Na+].[Na+].[Na+].[Na+].[Na+] [G2C, Sodium 4-(5-(3-((2-(3-(2-(((8S,9S,10R,13R,14S,17R)-10,13-Dimethyl-17-((R)-6-methylheptan-2-yl)-2,3,4,7,8,9,10,11,12,13,14,15,16,17-tetradecahydro-1H-cyclopenta[a]phenanthren-3-yl)oxy)ethoxy)-4-(sulfonatooxy)phenyl)-4-oxo-3,7-bis(sulfonatooxy)-4H-chromen-5-yl)oxy)propoxy)-4-oxo-3,7-bis(sulfonatooxy)-4H-chromen-2-yl)-1,2-phenylene Bis(sulfate)]
cytotoxicity under monolayer conditions (HT-29 monolayer culture): significantly cytotoxic at ∼100 μM | concentration required for 2-fold increase in APTT [2]: ~300 µM | blood loss, tail bleeding [3]: did not exhibit much tail bleeding phenotype | inhibition of xenografts compared to vehicle (HT-29 xenografts; G2C 50 mg/kg IP (Figure 6B)): 30% | animal weight (HT-29 xenografts; G2C 50 mg/kg IP alone or with FUOX): no significant change in animal weight | expression of DCAMKL1 and BMI-1 in xenograft lysate (HT-29 xenografts; Western blots): inhibition in the expression of DCAMKL1 (CSC marker) and BMI-1 (self-renewal marker) | 3 and 4° spheroid formation from xenograft-derived cells (HT-29 xenografts; ex vivo in CSC media, compared to vehicle): significant inhibition of self-renewing CSCs | animal weight ([4]; daily oral G2C): did not lose weight | bleeding at the site of injection or in organs ([4]; daily oral G2C): no obvious sign of major bleeding | 3° spheroid formation from xenograft-derived cells ([4]; experiment 1, G2C 100 mg/kg PO): significantly inhibited | Dual Hi cell-induced tumor growth ([4]; experiment 1, G2C 100 mg/kg PO 5 times/week for 3 weeks): significantly inhibited Dual Hi cell-induced tumor growth | tumor growth compared to vehicle [4]: seemed to reduce tumor growth; also recorded: higher growth inhibition | proportion of CD133+/CXCR4+ (Dual Hi) and LGR5 cells in xenografts ([4]; flow cytometry, oral G2C): significantly lower | blood chemistry compared to vehicle ([4]; oral G2C): did not produce any significant change in blood chemistry | ex vivo growth of organoids derived from intestinal crypts ([5]; after IP G2C 50 mg/kg alone or with FUOX): did not inhibit ex vivo growth of organoids derived from intestinal crypts | intestinal crypt-derived organoid growth ([5]; after oral G2C 100 mg/kg 5 times/week for 3 weeks): did not reduce intestinal crypt-derived organoid growths

O=c1c(OS(=O)(=O)[O-])c(-c2ccc(OS(=O)(=O)[O-])c(OS(=O)(=O)[O-])c2)oc2cc(OS(=O)(=O)[O-])cc(OCC3CCC(COc4cc(OS(=O)(=O)[O-])cc5oc(-c6ccc(OS(=O)(=O)[O-])c(OS(=O)(=O)[O-])c6)c(OS(=O)(=O)[O-])c(=O)c45)CC3)c12.[Na+].[Na+].[Na+].[Na+].[Na+].[Na+].[Na+].[Na+] (stereo not drawn) [MQD1, Sodium 4-(5-((4-(((2-(3,4-Bis(sulfonatooxy)phenyl)-4-oxo-3,7-bis(sulfonatooxy)-4H-chromen-5-yl)oxy)methyl)cyclohexyl)methoxy)-4-oxo-3,7-bis(sulfonatooxy)-4H-chromen-2-yl)-1,2-phenylene Bis(sulfate)]
fold better than G2.2 (spheroid potency, IC50 gain) [1, 6]: 7.3 fold and ~9 fold | cytotoxicity under monolayer conditions (HT-29 monolayer culture): did not display significant cytotoxicity

CC(C)CCC[C@@H](C)[C@H]1CC[C@H]2[C@@H]3CC=C4C[C@@H](OCCCCCCCCOc5cc(-c6oc7cc(OS(=O)(=O)[O-])cc(OCCCOc8cc(OS(=O)(=O)[O-])cc9oc(-c%10ccc(OS(=O)(=O)[O-])c(OS(=O)(=O)[O-])c%10)c(OS(=O)(=O)[O-])c(=O)c89)c7c(=O)c6OS(=O)(=O)[O-])ccc5OS(=O)(=O)[O-])CC[C@]4(C)[C@H]3CC[C@]12C.[Na+].[Na+].[Na+].[Na+].[Na+].[Na+].[Na+] [G8C, Sodium 4-(5-(3-((2-(3-((8-(((8S,9S,10R,13R,14S,17R)-10,13-Dimethyl-17-((R)-6-methylheptan-2-yl)-2,3,4,7,8,9,10,11,12,13,14,15,16,17-tetradecahydro-1H-cyclopenta[a]phenanthren-3-yl)oxy)octyl)oxy)-4-(sulfonatooxy)phenyl)-4-oxo-3,7-bis(sulfonatooxy)-4H-chromen-5-yl)oxy)propoxy)-4-oxo-3,7-bis(sulfonatooxy)-4H-chromen-2-yl)-1,2-phenylene Bis(sulfate)]
cytotoxicity under monolayer conditions (HT-29 monolayer culture): significantly cytotoxic at ∼100 μM | concentration required for 2-fold increase in APTT [2]: ~37 µM | blood loss, tail bleeding [3]: did not exhibit much tail bleeding phenotype
